One assay concerns MCF7. The experiment in a line: Cytotoxicity against human MCF7 cells assessed as reduction in cell growth incubated for 96 hrs by MTT assay. The following applies: MCF7, 96 h. It counts as functional, cell-based. The method in brief: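 Growth inhibition of human breast carcinoma cells, reported as IC50; run in duplicate or triplicate.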
Background: Formazan colour is commonly taken as a measure of viable cells.

The target of the next assay is Tubulin (Homo sapiens) (UniProt P68371+Q9H4B7+P0DPH7+P68366+Q13509+Q71U36+P04350+Q3ZCM7+P07437+P68363+Q9BQE3+Q6PEY2+Q13885+Q9BVA1+Q9BUF5). Kind of assay: Inhibition of [3H]colchicine binding to tubulin (unknown origin) at 5 uM incubated for 10 mins by DEAE-cellulose filter method relative to control. It counts as protein-complex assay.
The next assay deals with Tubulin. The experiment in a line: Inhibition of tubulin polymerization (unknown origin) incubated for 15 mins followed by GTP addition and measured for 20 mins by spectrophotometry. It counts as protein-complex assay, Homo sapiens. The method in brief: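 Tubulin assembly assay with tubulin at 10 µM. IC50 for inhibition of polymerization; run in duplicate or triplicate.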

Structures are written as SMILES.

What is called IC50 is the concentration that inhibits the measured activity by half. A word on the inhibition: it is the percentage by which the read-out fell short of the control. Take `COc1cc(C(=O)c2cn(-c3cccc(C)c3)cc2-c2ccccc2F)cc(OC)c1OC`: the IC50 turned out to be 0.19 µM in the assay on MCF7 and 0.79 µM at Tubulin. The compound further showed an inhibition on Tubulin (Homo sapiens) of 57%.
As for `COc1ccccc1-n1cc(C(=O)c2cc(OC)c(OC)c(OC)c2)c(-c2ccccc2)c1`, the values for the half-maximal inhibitory concentration (IC50) in the assay with MCF7 and at Tubulin were 0.15 µM and 1.3 µM, respectively. At Tubulin (Homo sapiens), this compound came in with an inhibition of 22%.
For the compound `COc1cc(C(=O)c2cn(-c3cccc(C)c3)cc2-c2ccccc2Cl)cc(OC)c1OC`, the results for the IC50 with MCF7 and against Tubulin were 0.42 µM and 0.71 µM, respectively. Also, the inhibition at Tubulin (Homo sapiens) was 39%.
`COc1cc(C(=O)c2cn(-c3ccccc3)cc2-c2ccc([N+](=O)[O-])cc2)cc(OC)c1OC`: the results for the IC50 with MCF7 and against Tubulin were 0.59 µM and above 20 µM, respectively.
For the compound `COc1cc(C(=O)c2cn(-c3ccccc3[N+](=O)[O-])cc2-c2ccccc2)cc(OC)c1OC`, the results for the IC50 in the assay with MCF7 and against Tubulin were 5 µM and above 20 µM, respectively.
For `COc1cc(C(=O)c2cn(-c3ccc(N)cc3)cc2-c2ccccc2[N+](=O)[O-])cc(OC)c1OC`, the IC50 in the assay with MCF7 turned out to be 0.053 µM; at Tubulin, 0.52 µM. Further, on Tubulin (Homo sapiens), the inhibition stood at 69%.
For `COc1cc(C(=O)c2cn(-c3cccc(C)c3)cc2-c2cccc(N)c2)cc(OC)c1OC` the same measures were 0.13 µM, 0.91 µM and 64%.
In the case of `COc1cc(C(=O)c2cn(-c3cccc(Br)c3)cc2-c2ccccc2)cc(OC)c1OC`, the IC50 came to 0.078 µM with MCF7 and 1.9 µM at Tubulin. Further, on Tubulin (Homo sapiens), the inhibition worked out at 23%.
As to `COc1cc(C(=O)c2cn(-c3cccc(C)c3)cc2-c2cccc([N+](=O)[O-])c2)cc(OC)c1OC`, the IC50 with MCF7 is 0.88 µM; against Tubulin, above 20 µM. On Tubulin (Homo sapiens), this compound showed an inhibition of 4.2%.
Take `COc1cc(C(=O)c2cn(-c3ccc(C)cc3)cc2-c2ccccc2[N+](=O)[O-])cc(OC)c1OC`: the IC50 in the assay with MCF7 worked out at 0.065 µM; at Tubulin, 0.61 µM. For the same compound, at Tubulin (Homo sapiens), the inhibition turned out to be 71%.
As for `COc1cc(C(=O)c2cn(-c3ccccc3)cc2-c2c(F)cc(F)cc2F)cc(OC)c1OC`, the results for the IC50 in the assay with MCF7 and at Tubulin were 0.18 µM and 0.51 µM, respectively. The compound also came in with an inhibition at Tubulin (Homo sapiens) of 27%.
`COc1cc(C(=O)c2cn(-c3ccccc3)cc2-c2ccccc2Br)cc(OC)c1OC`: the 50% inhibitory concentration (IC50) came out at 0.19 µM with MCF7 and 0.67 µM at Tubulin. The inhibition at Tubulin (Homo sapiens) came out at 39%.
Regarding `COc1cc(C(=O)c2cn(-c3ccc(C)cc3)cc2-c2cccc([N+](=O)[O-])c2)cc(OC)c1OC`, the IC50 in the assay on MCF7 stood at 0.21 µM; against Tubulin, 0.71 µM. The compound also gave an inhibition on Tubulin (Homo sapiens) of 36%.
The corresponding values for `COc1cc(C(=O)c2cn(-c3ccc(N)cc3)cc2-c2cccc(N)c2)cc(OC)c1OC` are 0.078 µM, 0.87 µM and 59%.
In the case of `COc1cc(C(=O)c2cn(-c3ccc(C)cc3)cc2-c2ccccc2Cl)cc(OC)c1OC`, the IC50 in the assay with MCF7 worked out at 0.18 µM; against Tubulin, 0.48 µM. At Tubulin (Homo sapiens), this compound returned an inhibition of 70%.
With `COc1cc(C(=O)c2cn(-c3ccccc3)cc2-c2cccc(Cl)c2)cc(OC)c1OC`, the half-maximal inhibitory concentration (IC50) was 0.54 µM in the assay on MCF7 and 2.3 µM against Tubulin. Besides, the inhibition at Tubulin (Homo sapiens) turned out to be 7.5%.
As to `COc1cc(C(=O)c2cn(-c3ccccc3)cc2-c2ccc(N)cc2)cc(OC)c1OC`, the IC50 was determined as 0.009 µM with MCF7 and 1.2 µM at Tubulin.
On to `COc1cc(C(=O)c2cn(-c3ccccc3Cl)cc2-c2ccccc2)cc(OC)c1OC`, for which the half-inhibitory concentration (IC50) in the assay with MCF7 is 1.8 µM; on Tubulin it was above 20 µM.
Turning to `COc1cc(C(=O)c2cn(-c3ccc(C)cc3)cc2-c2ccc([N+](=O)[O-])cc2)cc(OC)c1OC`, the figures for the 50% inhibitory concentration (IC50) with MCF7 and against Tubulin were 0.2 µM and 0.65 µM, respectively. On Tubulin (Homo sapiens), the inhibition is 34%.
The corresponding values for `COc1cc(C(=O)c2cn(-c3cccc(N)c3)cc2-c2ccc([N+](=O)[O-])cc2)cc(OC)c1OC` are 0.11 µM, 0.78 µM and 41%.
For `COc1cc(C(=O)c2cn(-c3ccc(N)cc3)cc2-c2ccccc2Cl)cc(OC)c1OC` the same measures were 0.083 µM, 0.71 µM and 65%.
With `COc1cc(C(=O)c2cn(-c3ccc(N)cc3)cc2-c2cccc([N+](=O)[O-])c2)cc(OC)c1OC`, the IC50 worked out at 0.26 µM with MCF7 and 3.8 µM against Tubulin. For the same compound, at Tubulin (Homo sapiens), the inhibition was determined as 18%.
As for `COc1cccc(-n2cc(C(=O)c3cc(OC)c(OC)c(OC)c3)c(-c3ccccc3)c2)c1`, the figures for the IC50 in the assay on MCF7 and on Tubulin were 0.5 µM and 1.6 µM, respectively. This compound also showed an inhibition on Tubulin (Homo sapiens) of 25%.
The corresponding values for `COc1cc(C(=O)c2cn(-c3ccccc3)cc2-c2cccc([N+](=O)[O-])c2)cc(OC)c1OC` are 0.05 µM, 0.94 µM and 12%.
The corresponding values for `COc1cc(C(=O)c2cn(-c3cccc(N)c3)cc2-c2cccc([N+](=O)[O-])c2)cc(OC)c1OC` are 0.51 µM, 1.7 µM and 32%.
Turning to `COc1cc(C(=O)c2cn(-c3ccccc3C)cc2-c2ccccc2)cc(OC)c1OC`, the IC50 with MCF7 is 2.2 µM; against Tubulin, above 20 µM.
`COc1cc(C(=O)c2cn(-c3ccccc3)cc2-c2ccccc2[N+](=O)[O-])cc(OC)c1OC`: the values for the concentration for half-maximal inhibition (IC50) in the assay with MCF7 and against Tubulin were 0.049 µM and 0.73 µM, respectively. Further, on Tubulin (Homo sapiens), the inhibition came out at 61%.
Consider `COc1cc(C(=O)c2cn(-c3cccc(C)c3)cc2-c2ccc([N+](=O)[O-])cc2)cc(OC)c1OC`, for which the IC50 was 0.78 µM with MCF7 and above 20 µM at Tubulin. This compound also had an inhibition at Tubulin (Homo sapiens) of 10%.
For the compound `COc1cc(C(=O)c2cn(-c3ccccc3)cc2/C=C/c2ccccc2)cc(OC)c1OC`, the 50% inhibitory concentration (IC50) was 2.2 µM with MCF7 and above 20 µM against Tubulin.
For the compound `COc1cc(C(=O)c2cn(-c3ccc(F)cc3)cc2-c2ccccc2Cl)cc(OC)c1OC`, the IC50 in the assay with MCF7 was 0.083 µM; against Tubulin, 0.51 µM. This compound showed an inhibition at Tubulin (Homo sapiens) of 65%.
As for `COc1cc(C(=O)c2cn(-c3ccccc3N)cc2-c2ccccc2)cc(OC)c1OC`, the concentration for half-maximal inhibition (IC50) in the assay with MCF7 is 3.8 µM; at Tubulin, above 20 µM.
For `COc1cc(C(=O)c2cn(-c3ccccc3)cc2-c2ccc(Br)cc2)cc(OC)c1OC`, the IC50 was 0.34 µM in the assay with MCF7 and 0.77 µM on Tubulin. For the same compound, the inhibition at Tubulin (Homo sapiens) was 14%.
The corresponding values for `COc1cc(C(=O)c2cn(-c3cccc(N)c3)cc2-c2cccc(N)c2)cc(OC)c1OC` are 0.06 µM, 0.88 µM and 70%.
The corresponding values for `COc1cc(C(=O)c2cn(-c3ccc(F)cc3)cc2-c2cccc([N+](=O)[O-])c2)cc(OC)c1OC` are 0.44 µM, above 20 µM and 11%.
The corresponding values for `COc1cc(C(=O)c2cn(-c3ccc(F)cc3)cc2-c2cccc(N)c2)cc(OC)c1OC` are 0.053 µM, 0.41 µM and 68%.
Regarding `COc1cc(C(=O)c2cn(-c3cccc(Cl)c3)cc2-c2ccccc2)cc(OC)c1OC`, the IC50 with MCF7 is 0.15 µM; on Tubulin, 2.1 µM. On Tubulin (Homo sapiens), this compound showed an inhibition of 37%.
Regarding `COc1cc(C(=O)c2cn(-c3ccccc3)cc2-c2cccc(Br)c2)cc(OC)c1OC`, the half-inhibitory concentration (IC50) is 0.95 µM in the assay with MCF7 and above 20 µM against Tubulin.
In the case of `COc1ccc(Br)cc1-c1cn(-c2ccccc2)cc1C(=O)c1cc(OC)c(OC)c(OC)c1`, the concentration for half-maximal inhibition (IC50) with MCF7 was 2.2 µM; against Tubulin it was above 20 µM.

Values taken from ChEMBL document CHEMBL4312029, “Structure-activity relationship studies and in vitro and in vivo anticancer activity of novel 3-aroyl-1,4-diarylpyrroles against solid tumors and hematological malignancies” (Eur J Med Chem, 2020).
